Screening data as filed in PubChem BioAssay.
TLR4 MyD88 comp = inhibitors of human TLR4-MyD88 binding; AID 861; O00206+Q99836; HeLa CL3-4 TLR4/MyD88 BLA complementation, FRET ratio; inhibition, % at 8.4 µM; 200,000 tested, 0.18% active; in the data active means inhibition above about 25%;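 further: 0% = vehicle and 100% = reference inhibitor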
ABHD5-PLIN5 inh = inhibitors of human ABHD5-perilipin-5 interaction. Q00G26+Q8WTS1. Split G. princeps luciferase complementation, luminescence, 4 h. 360,000 tested, 0.78% active. inhibition, % at 4 µM. AID 602281;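 active means inhibition above the mean inhibition across every tested compound plus 3 SD, cut at about 22% in these data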;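 further: 0% = DMSO only wells and the 100% control is not disclosed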
NOD2 RIPK2 PPI = inhibitors of human NOD2-RIPK2 interaction. 360,000 tested, 0.38% active. O43353. AID 624267. CHO BLA complementation NOD2-RIPK2, CCF4 ratio. inhibition, % at 4.98 µM; in the data active means inhibition above about 21%;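 further: 0% = vehicle only and 100% = reference blocker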
Beta2AR agonist = activates human beta-2 adrenergic receptor causing internalization; P07550; Am2.2-beta2AR cells, FAP receptor internalization, flow cytometry; response, % (concentration not given with the values); 340,000 tested, 0.43% active;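 active means response above a set limit, near 3 SD of response in nonfluorescent compounds, cut at about 42% in these data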
Target sequence (P07550 whole entry, looked up): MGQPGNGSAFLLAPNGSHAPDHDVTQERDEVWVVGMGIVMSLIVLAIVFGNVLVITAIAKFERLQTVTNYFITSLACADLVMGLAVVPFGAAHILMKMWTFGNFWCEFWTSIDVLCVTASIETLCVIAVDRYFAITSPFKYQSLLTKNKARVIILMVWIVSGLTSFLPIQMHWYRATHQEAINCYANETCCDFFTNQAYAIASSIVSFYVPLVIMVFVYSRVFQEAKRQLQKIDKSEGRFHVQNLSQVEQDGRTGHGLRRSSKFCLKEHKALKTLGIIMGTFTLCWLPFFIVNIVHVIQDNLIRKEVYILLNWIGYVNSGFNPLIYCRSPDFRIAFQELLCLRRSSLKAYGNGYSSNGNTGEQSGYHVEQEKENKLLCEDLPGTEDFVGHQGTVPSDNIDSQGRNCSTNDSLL
Dynein transport = dynein cargo transport inhibition. 3617.4 mouse cells, GR-EGFP nuclear translocation imaging; test concentration mostly 20 µM; stimulated with dexamethasone, 1 µM; hits give low values. z-score, hits read low. 220,000 tested, 0.47% active. AID 1381;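 active means plate z-score of nuclear minus cytoplasmic receptor signal below a set negative limit, without overly bright fluorescence or cell loss, cut at about -3.5 in these data, passing the limit was not always enough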;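 further: z-score of nuclear minus cytoplasmic ring GR-EGFP intensity difference per well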
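medium = tetracycline-free induction medium containing charcoal-stripped FBS | probe or stimulus = dexamethasone, 1.0 µM final | timing = 48 h induction, then 1 h compound, then 30 min agonist, 37 °C | detection = automated 10x imaging of fixed Hoechst-stained cells | read-out basis = nuclear versus cytoplasmic GR-EGFP signal, averaged per well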
TLR9-MyD88 block = inhibitors of human TLR9-MyD88 binding; AID 504734; CHO BLA complementation TLR9-MyD88, CCF4 FRET ratio; inhibition, % at 4.98 µM; Q9NR96+Q99836; 340,000 tested, 0.21% active;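 active means inhibition above the mean over all tested compounds plus 3 SD, cut at about 21% in these data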;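 further: 0% = DMSO only wells and 100% = clavulanate BLA inhibitor control wells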
An asterisk follows results filed as active; i = inactive; x = not tested or not shown. The list is not random: actives were taken first. Their share in the collection is about 1.6%.

SMILES	TLR4 MyD88 comp	ABHD5-PLIN5 inh	NOD2 RIPK2 PPI	Beta2AR agonist	Dynein transport	TLR9-MyD88 block
Cc1ccc(NC2=C/C(=N/S(=O)(=O)c3cccs3)c3ccccc3C2=O)cc1	2.3	-3.8	-10.8	43.3*	-1.12	-8.1
COc1ccc(Cl)cc1NC(=O)CN(C)CC(=O)Nc1cc(OC)c(OC)c(OC)c1	x	-0.1	-8.9	-4.0	x	0.4
CCCSc1nnc(CNS(=O)(=O)c2ccc(C)cc2)n1C	x	22.5*	-1.2	2.5	x	-21.8
CCCCCCc1cc2cc(-c3nnc(-c4ccccc4OC)o3)c(=O)oc2cc1O	-10.6	6.9	0.0	i	-0.446	-6.3
O=C(CSc1ccc2nnc(-c3ccccn3)n2n1)Nc1ccccc1F	x	0.7	3.3	-1.9	x	-10.0
Cc1cc(C(=O)CSc2nncs2)c(C)n1Cc1ccco1	5.7	4.4	-10.3	-2.9	-0.0581	-10.7
COc1ccc(C(=O)/C=C/c2cn(CN3CCN(C)CC3)c3ccccc23)cc1	18.1	-3.7	20.9*	-3.2	-1.31	11.9
O=C1CCC(C2CCc3cc(O)ccc3C2)C1 (configuration not stated)	x	-2.7	-3.9	-3.5	x	3.7
COC1(OC)C=CC(=O)C=C1NC(=O)c1ccccc1OC(C)=O	x	23.1*	4.5	5.9	x	-11.8
COc1ccc(Cc2c(-c3ccco3)nc3ccc(Br)cn23)c(C)c1	x	42.6*	-6.5	x	x	x
CCCCc1ccc(NC(=O)CSC2=NN3CCCC(=O)N=C3S2)cc1	x	-3.0	-4.2	71.5*	x	-7.2
O=Cc1ccc(N2CCCC2)c([N+](=O)[O-])c1	-4.4	6.5	3.1	-8.1	0.557	-3.5
CCOC(=O)CNc1c(-c2ccc(OC)cc2)nc2ccc(Cl)cn12	3.0	-3.5	5.1	-0.2	-0.0745	3.6
O=C(CCCn1cnc([N+](=O)[O-])n1)Nc1cccc(Cl)c1Cl	-11.3	-2.3	-4.7	-2.0	0.296	6.2
Cc1ccc(S(=O)(=O)/N=C2\C=C(Nc3ccc(O)cc3)C(=O)c3ccccc32)cc1	x	-6.3	-4.8	74.3*	x	-4.7
O=c1oc2c(CN3CCN(CCO)CC3)c(O)ccc2cc1-c1ccccn1	x	-1.0	15.3	42.5*	-0.0772	8.0
O=S(=O)(c1cnc(Cl)c(Cl)c1)N1CCc2ccccc21	x	3.3	-4.6	4.5	-4.32*	-4.1
CC1(C(=O)NS(=O)(=O)c2cccs2)CCN1C(=O)C1CCCCC1 (configuration not stated)	x	6.8	9.7	x	x	x
Cc1cc(C)c2c(=O)n(CC(=O)NCCCN3CCOCC3)sc2n1	-4.0	50.0*	-11.8	-2.7	-3.38	-0.2
O=C(CCc1nnc2ccc(NCc3ccco3)nn12)N1CCN(c2ccccc2)CC1	x	17.9	-4.6	7.5	x	6.9
CCCCCCCCCC1(CC(=O)OCC)SCCN1C(N)=O (configuration not stated)	x	-7.8	-1.7	x	x	5.5
COc1ccccc1CN1CCC(n2nccc2NC(=O)CCOc2ccccc2)CC1	x	-2.4	-0.8	4.5	x	-10.3
COC(=O)c1ccccc1NC1=C/C(=N\S(=O)(=O)c2cccs2)c2ccccc2C1=O	-11.7	-12.5	-9.3	23.8	2.45	-18.9
CCNC(=O)/C(C#N)=C/c1c(N(Cc2ccccc2)Cc2ccccc2)nc2ccccn2c1=O	1.1	8.3	-12.9	23.0	-0.182	-2.8
CCc1cccc(NC(=O)c2cccc3c2C(=O)N(CC2CCCO2)C3)c1 (configuration not stated)	x	2.2	9.8	-7.5	x	-0.1
Clc1cccc(CNc2nc(-c3cccnc3)nc3ccccc23)c1	x	4.1	4.9	-13.0	x	-6.3
COc1cccc(OC)c1-c1nn2c(-c3cc(-c4ccccc4)n[nH]3)nnc2s1	-8.1	-2.9	11.3	100.4*	0.307	7.4
CCN(CC)C(=O)C1=C(C)N(CCCOC)C(=O)C(CC(=O)NCCN2CCOCC2)C1 (configuration not stated)	x	-1.6	-3.5	x	x	-1.8
